Bioassay records (PubChem BioAssay)
APP 5'UTR act – activators of APP 5'UTR luciferase reporter, primary screen, SH-SY5Y cells; activation, % at 2 µM; SH-SY5Y APP 5'UTR luciferase reporter, luminescence; zero percent = DMSO vehicle wells; 190,000 compounds, 1% hits; AID 1276, 2008;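 active means activation above a set limit, based on mean plus 3 SD of controls, cut at about 140% in these data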
NF-kB expr up – activators of NF-kB expression in neurons, primary screen, cell-based, HTS. human neuronal cells, NF-kB reporter expression; hits give high values. fold change at 12.5 µM. 190,000 compounds, 1.6% hits. AID 1239, 2008; in the data active means fold change above about 3.3
STAT1 act – STAT1 signaling activators, primary screen, cell-based, HTS, luciferase reporter; AID 932, 2007; 200,000 compounds, 2.6% hits; NIH 3T3 STAT1-luciferase reporter, IFN-gamma, luminescence; 100% = IFN-gamma alone, no compound; activation (% of control), % at 5.5 µM;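 active means activation above the screen-wide mean activation plus 3 SD, cut at about 130% in these data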;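 further: raw ratio to IFN-gamma control signal so 100% means no change and 0% no light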
FLuc inhib CS – firefly luciferase enzyme inhibitors, primary screen, artefact control for luciferase-based inhibitor screens, biochemical, luminescence, ATPLite. Luciferin 4-monooxygenase (Photinus pyralis), P08659. 200,000 compounds, 1.5% hits. 10 min. inhibition, % at 10 µM;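 active means inhibition above about 50% when tested at 10 µM, limit read from the data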
Target sequence (P08659 whole entry, looked up): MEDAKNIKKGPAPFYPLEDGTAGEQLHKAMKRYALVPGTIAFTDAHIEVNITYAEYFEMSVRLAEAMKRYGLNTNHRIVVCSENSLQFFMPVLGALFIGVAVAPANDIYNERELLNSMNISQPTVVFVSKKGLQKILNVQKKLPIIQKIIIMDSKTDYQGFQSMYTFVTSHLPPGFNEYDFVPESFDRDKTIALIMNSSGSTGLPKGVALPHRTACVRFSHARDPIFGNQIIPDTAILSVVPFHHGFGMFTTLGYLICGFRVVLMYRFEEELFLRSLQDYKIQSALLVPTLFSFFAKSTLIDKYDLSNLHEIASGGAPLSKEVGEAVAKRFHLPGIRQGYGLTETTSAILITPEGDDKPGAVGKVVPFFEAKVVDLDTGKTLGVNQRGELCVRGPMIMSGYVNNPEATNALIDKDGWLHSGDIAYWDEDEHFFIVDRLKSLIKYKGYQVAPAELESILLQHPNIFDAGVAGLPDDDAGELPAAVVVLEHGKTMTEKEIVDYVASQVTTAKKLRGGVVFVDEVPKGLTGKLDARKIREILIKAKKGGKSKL
SDO1 yeast rescue – growth rescue of sdo1-depleted yeast, primary screen, S. cerevisiae, bone marrow failure model; S. cerevisiae sdo1-depleted JHY4D growth rescue, OD600 30 h; hits give high values; pdr5 snq2 efflux-pump mutant strain; 140,000 compounds, 0.21% hits; AID 817, 2007; z-score at 10 µM;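 active means z-score above 3 at both the 24 hr and the 30 hr optical density reads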;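 further: z-score against mean and SD of all compound wells on the same plate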
FLuc stim CS – FLuc activators, initial screening, artefact control for FLuc-dependent activation tests, biochemical, ATPlite luminescence | Luciferin 4-monooxygenase (Photinus pyralis), P08659 | ATPlite luciferase biochemical, 10 min; 0 = ATP-free wells, 1 = DMSO control | activation factor at 10 µM | 200,000 tested, under 10 active | AID 1027, 2008;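 active means luciferase activation factor, scaled between plate controls, of at least 2 with compound at 10 µM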
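Assay system: Luciferase/luciferin reagent mix; Medium: PBS as buffer for the ATP substrate; Dosing: test compounds dosed from 2 mM stocks in 100% DMSO; Times: 10 min, room temperature; Signal: luminescence from luciferase reaction; Read-out: luciferase activation; Controls: No-ATP low control, compound-free enzyme-plus-ATP high control.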
* = called active by the depositor. Most compounds without a hit are left out; they make up all but 4.3% or so of the library.

For Cn1c(=O)c2ncn(CC(=O)N=Nc3c(O)[nH]c4ccccc34)c2n(C)c1=O the results were APP 5'UTR act -19.0, NF-kB expr up 1.21, STAT1 act 101.5, FLuc inhib CS -4.9 and FLuc stim CS 1.
For COc1cc([C@@H]2c3cc4c(cc3[C@H](O)[C@H]3COC(=O)[C@H]23)OCO4)cc(OC)c1OC the results were APP 5'UTR act -94.4, NF-kB expr up 3.89*, STAT1 act 113.1, FLuc inhib CS -7.0, SDO1 yeast rescue -0.08 and FLuc stim CS 1.1.
For CCOc1ccc(NC(=S)Nc2ccc(OCC)cc2)cc1 the results were APP 5'UTR act 0.3, NF-kB expr up 0.92, STAT1 act 96.7, FLuc inhib CS -4.0 and FLuc stim CS 1.
For CCn1ccc(C(=O)Nc2ccccc2Cl)n1 the results were APP 5'UTR act 162.0*, NF-kB expr up 4.14*, STAT1 act 138.4*, FLuc inhib CS 21.4 and FLuc stim CS 0.8.
Screening CCOc1cccc2cc(C(=O)Nc3nccs3)c(=O)oc12 returned APP 5'UTR act -8.1, NF-kB expr up 1.94, STAT1 act 100.9, FLuc inhib CS 47.2, SDO1 yeast rescue 1.43 and FLuc stim CS 0.5.
COc1ccc(-c2noc(CSc3ccccc3)n2)cc1OC was read as APP 5'UTR act 54.1, NF-kB expr up 2.27, STAT1 act 129.7*, FLuc inhib CS 0.2, SDO1 yeast rescue -0.52 and FLuc stim CS 1.
For COc1ccc(NC2=C(Cl)C(=O)N(CCc3ccccc3)C2=O)c(OC)c1 the results were APP 5'UTR act 25.9, NF-kB expr up 1.66, STAT1 act 99.3, FLuc inhib CS -6.1, SDO1 yeast rescue -1.11 and FLuc stim CS 1.1.
Cc1ccc(C(=O)NC(=S)Nc2ccccc2C(F)(F)F)c(C)c1 was read as NF-kB expr up 1.22, STAT1 act 97.0, FLuc inhib CS -2.5, SDO1 yeast rescue -1.3 and FLuc stim CS 1.
For Nc1cccc(C(=O)OCC(=O)Nc2cccc3c2C(=O)c2ccccc2C3=O)c1 the results were APP 5'UTR act -10.1, NF-kB expr up 1.13, STAT1 act 99.9, FLuc inhib CS -6.1, SDO1 yeast rescue 1.99 and FLuc stim CS 1.1.
Screening c1ccc(-c2noc(C34CC5CC(CC(C5)C3)C4)n2)nc1 returned APP 5'UTR act 61.8, NF-kB expr up 2.34, STAT1 act 131.9*, FLuc inhib CS 37.3, SDO1 yeast rescue -1.53 and FLuc stim CS 0.6.
C/C(=N\NC(=O)COc1ccccc1[N+](=O)[O-])c1cccs1 was read as APP 5'UTR act 41.2, NF-kB expr up 1.9, STAT1 act 144.2*, FLuc inhib CS 19.0 and FLuc stim CS 0.8.
Cc1ccccc1C(=O)NC(=S)Nc1ccccc1C(F)(F)F was read as APP 5'UTR act 6.3, NF-kB expr up 1.37, STAT1 act 108.7, FLuc inhib CS 70.6*, SDO1 yeast rescue -1.33 and FLuc stim CS 0.3.
CCC1(C)CC(c2nc(-c3ccc(OC)cc3)cs2)CCS1 (stereo unspecified) was read as APP 5'UTR act 15.8, NF-kB expr up 1.25, STAT1 act 110.0, FLuc inhib CS -2.6, SDO1 yeast rescue 1.53 and FLuc stim CS 1.
Screening Cc1c(C(=O)OC2CCC(C)CC2)[nH]c2c1C(=O)CCC2 (stereo unspecified) returned APP 5'UTR act 148.1*, NF-kB expr up 4.86*, STAT1 act 145.8*, FLuc inhib CS 1.8, SDO1 yeast rescue -1.11 and FLuc stim CS 1.
For CCCN1C(=O)/C(=C2\SC(N3CCCCC3)=NC2=O)c2ccccc21 the results were APP 5'UTR act 19.9, NF-kB expr up 0.72, STAT1 act 126.8, FLuc inhib CS 70.7*, SDO1 yeast rescue -1.61 and FLuc stim CS 0.3.
For CCCn1c(-c2cccnc2Cl)nc2cc(Cl)c(Cl)cc21 the results were APP 5'UTR act 18.7, NF-kB expr up 1.02, STAT1 act 103.0, FLuc inhib CS -1.3, SDO1 yeast rescue -1.06 and FLuc stim CS 1.
CN(C)c1ccc(NC(=S)NC(=O)/C=C/c2ccco2)cc1 was read as APP 5'UTR act 25.7, NF-kB expr up 1.05, STAT1 act 108.9, FLuc inhib CS -9.0 and FLuc stim CS 1.1.
Cc1sc(NC(=O)c2ccc(F)cc2)c(CN2CCCCCC2)c1C was read as APP 5'UTR act 46.2, NF-kB expr up 1.35, STAT1 act 131.2*, FLuc inhib CS -2.2, SDO1 yeast rescue -0.55 and FLuc stim CS 1.
`Cc1ccc(N2C(=O)C3NN=C(C(=O)OCc4ccccc4)C3C2=O)c(C)c1` (stereo unspecified) gave APP 5'UTR act -1.0, NF-kB expr up 1.09, STAT1 act 97.5, FLuc inhib CS -7.9, SDO1 yeast rescue -0.47 and FLuc stim CS 1.1.
COc1ccc(-n2ccc(-c3nn(-c4cccc(C(F)(F)F)c4)ccc3=O)n2)cc1 was read as APP 5'UTR act 5.8, NF-kB expr up 1.18, STAT1 act 96.5, FLuc inhib CS -6.9, SDO1 yeast rescue -0.93 and FLuc stim CS 1.1.
For CCCCCC(=O)NC(NC(=S)Nc1ccc(S(N)(=O)=O)cc1)C(Cl)(Cl)Cl (stereo unspecified) the results were APP 5'UTR act -2.9, NF-kB expr up 1.05, STAT1 act 97.5, FLuc inhib CS -7.5, SDO1 yeast rescue 0.04 and FLuc stim CS 1.1.
Screening CCCC(=O)Nc1ccc(NC(=O)c2ccccn2)cn1 returned APP 5'UTR act 77.3, NF-kB expr up 1.95, STAT1 act 140.6*, FLuc inhib CS 36.4, SDO1 yeast rescue 0.19 and FLuc stim CS 0.6.
Screening COCn1c(-c2ccc(OC)cc2)nc2ccccc21 returned APP 5'UTR act 118.2, NF-kB expr up 2.74, STAT1 act 128.8*, FLuc inhib CS 75.8*, SDO1 yeast rescue 0.55 and FLuc stim CS 0.2.
`CCOC(=O)c1c(C)nc(C)c(C(=O)OCC)c1-c1ccc(O)c(OC)c1` gave APP 5'UTR act 18.6, NF-kB expr up 3.77*, STAT1 act 100.2, FLuc inhib CS -9.6 and FLuc stim CS 1.1.
Screening O=C(Nc1ccc(N2CCCC2)c(Cl)c1)c1cccs1 returned APP 5'UTR act 234.6*, NF-kB expr up 7.43*, STAT1 act 142.1*, FLuc inhib CS 66.0* and FLuc stim CS 0.3.
`COc1ccc(CCNC(=O)Cn2c([N+](=O)[O-])cnc2C)cc1OC` gave APP 5'UTR act 2.3, NF-kB expr up 0.99, STAT1 act 98.2, FLuc inhib CS -3.0 and FLuc stim CS 1.
For CCc1cccc(CC)c1NC(=O)/C(C#N)=C/c1ccccc1C(F)(F)F the results were APP 5'UTR act 8.6, NF-kB expr up 3.43*, STAT1 act 92.4, FLuc inhib CS -4.8, SDO1 yeast rescue -2.5 and FLuc stim CS 1.
`O=C1CCCC/C1=C/Nc1ccc2c(c1)OCO2` gave APP 5'UTR act 66.9, NF-kB expr up 2.22, STAT1 act 140.7*, FLuc inhib CS 29.3, SDO1 yeast rescue -0.02 and FLuc stim CS 0.7.
